Screening data as filed in PubChem BioAssay.
TAAR1 ag = human TAAR1 agonists, primary screen, Fluo-8 calcium fluorescence, CHO RD-HGA16 cells; activation, % at 3 µM; Trace amine-associated receptor 1 (Homo sapiens), Q96RJ0; 360,000 tested, 0.99% active; AID 624467, 2012; vehicle wells 0%, saturating PEA agonist 100%;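 active = activation above the mean activation of all test compounds in the run plus 3 SD, cut at about 38% in these data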
Target sequence (Q96RJ0 whole entry, looked up): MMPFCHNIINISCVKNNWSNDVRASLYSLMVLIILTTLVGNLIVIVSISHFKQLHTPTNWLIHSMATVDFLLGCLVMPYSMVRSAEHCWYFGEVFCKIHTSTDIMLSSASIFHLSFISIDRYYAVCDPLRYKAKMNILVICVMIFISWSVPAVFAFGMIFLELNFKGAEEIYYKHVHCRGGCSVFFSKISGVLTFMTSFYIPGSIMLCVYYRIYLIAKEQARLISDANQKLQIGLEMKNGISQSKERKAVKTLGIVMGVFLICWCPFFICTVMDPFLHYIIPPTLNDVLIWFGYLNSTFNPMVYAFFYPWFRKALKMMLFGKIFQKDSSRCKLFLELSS
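System: CHO-derived RD-HGA16 cells with stable Gα16 and human TAAR1 / Times: 17-24 h plating, Fluo-8 75 min 37 °C, 30 min RT / Technique: calcium-sensitive Fluo-8 signal, excitation 470-495, emission 515-575 nm / Measure: % activation relative to PEA EC100 response / Benchmarks: DMSO and PEA EC100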
GPR7 antagonist = GPR7 receptor antagonists, primary screen, cell-based, fluorescence, single concentration. inhibition, % at 4.4 µM. GPR7-expressing cells, fluorescence antagonist assay. 290,000 tested, 1.1% active; in the data active = inhibition above about 16%, passing the limit was not always enough;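 also: cells stimulated with the agonist NPW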
OX1R antag-1 = antagonists of human orexin 1 receptor (OX1R). AID 485270, 2010. 330,000 tested, 1.8% active. inhibition, % at 6.6 µM. OX1R-expressing cells, FRET antagonist read-out. Orexin/Hypocretin receptor type 1 (Homo sapiens), O43613; in the data active = inhibition mostly above about 38%, no sharp cut-off; inactive = mostly below about 40%
CHO parental Ca = ATP-evoked calcium signal inhibitors, parental CHO, primary screen, counter-screen for OX1R antagonist project, cell-based, fluorescence, Fluo-8 calcium dye; 330,000 tested, 0.63% active; inhibition, % at 5.6 µM; parental CHO-K1, ATP-induced calcium, Fluo-8 fluorescence;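 active = inhibition above that plate's mean sample inhibition plus 3 SD, cut at about 26% in these data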
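Measured by: calcium-sensitive Fluo-8 fluorescence / Test system: CHO parental line / Controls: ATP-challenged DMSO wells low, unchallenged DMSO wells high / Measure: % inhibition / Compound: single nominal dose of 5.6 µM per compound / Replicates: single well per compound, no replicates / Reagent: ATP as calcium-mobilizing challenge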
OX1R antag-2 = OX1R (HCRTR1) antagonists, primary screen, fluorescence, CHO/OX1R cells, Fluo-8 calcium, orexin A | Orexin/Hypocretin receptor type 1 (Homo sapiens), O43613 | Fluo-8 calcium fluorescence | inhibition, % at 5 µM | 330,000 tested, 0.43% active | AID 434989, 2010;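 active = inhibition above its plate's threshold, mean inhibition of all tested compounds on the plate plus 3 SD, cut at about 37% in these data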
TAAR1 antagonist = human TAAR1 antagonists, primary screen, Fluo-8 calcium fluorescence, CHO RD-HGA16 cells. inhibition, % at 3 µM. 360,000 tested, 1.5% active. Trace amine-associated receptor 1 (Homo sapiens), Q96RJ0. antagonist. AID 624466, 2012;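 active = inhibition above a per-plate cutoff, the mean inhibition of test compounds on that plate plus 3 SD, cut at about 49% in these data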
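Test system – hTAAR1-expressing CHO RD-HGA16 cells, Gα16-coupled · Also added – β-PEA at EC80 concentration, post-compound challenge · Compound – 3 µM, single point · Incubation – dye loading 75 min at 37 °C, then 30 min room temperature · Measured by – Fluo-8 intracellular calcium dye fluorescence, real-time kinetic reads · Benchmarks – vehicle and agonist controls · Replicates – singlicate, one well per test compound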
TAAR1 ag conf = human TAAR1 agonists, retest of hits, confirmation, Fluo-8 calcium fluorescence, CHO RD-HGA16 cells; 2,400 tested, 82% active; scaled: DMSO 0%, maximal phenethylamine 100%; shares compounds with TAAR1 ag; activation, % at 3 µM;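 active = activation above a cutoff set at the run's mean compound activation plus 3 SD, cut at about 39% in these data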
Ga16 nonsel ag = nonselective calcium mobilization agonists, CHO-Ga16 cells, counter-screen for hTAAR1 agonist project, cell-based, fluorescence, CHO-Ga16 parental line; 2,400 tested, 50% active; shares compounds with TAAR1 ag; activation, % at 3 µM; Fluo-8 calcium fluorescence; normalized to maximal ATP response, DMSO zero;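 active = activation above the run cutoff, the mean activation over all tested wells plus 3 SD, cut at about 12% in these data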
TAAR1 desens = TAAR1 desensitization by agonist hits, confirmation, counter-screen for TAAR1 agonist project, cell-based, fluorescence, tachyphylaxis; inhibition, % at 3 µM; 2,400 tested, 46% active; CHO RD-HGA16 hTAAR1, Fluo-8 calcium, beta-PEA response inhibition; shares compounds with TAAR1 ag;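 active = inhibition above the run cutoff, the mean inhibition of all test compounds plus 3 SD, cut at about 49% in these data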;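 also: beta-PEA stimulus applied at its EC80; loss of beta-PEA calcium signal after compound pretreatment read as receptor desensitization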
Ga16 antag count = inhibition of ATP-evoked calcium response in CHO-Ga16 cells, counter-screen for TAAR1 agonist project, cell-based, fluorescence; shares compounds with TAAR1 ag; CHO-Ga16 ATP-induced calcium, Fluo-8 fluorescence; inhibition, % at 3 µM; 2,400 tested, 39% active;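 active = inhibition above the plate's mean compound inhibition plus 3 SD, computed per plate, cut at about 22% in these data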
Hits are given with their value; – = inactive; · = not tested or not shown. Hits are enriched below; roughly 4.6% of the tested compounds scored in any of these assays.

SMILES	TAAR1 ag	GPR7 antagonist	OX1R antag-1	CHO parental Ca	OX1R antag-2	TAAR1 antagonist	TAAR1 ag conf	Ga16 nonsel ag	TAAR1 desens	Ga16 antag count
NC(Cc1ccc(Cl)cc1)c1csc(Nc2ccc(-c3ccccc3)nn2)n1 (configuration not stated)	62.5	·	·	·	·	49.4	–	25.1	–	40.4
O=C1C(SCCO)=C(SCCO)C(=O)c2ccccc21	67	·	67	48	47	84	71	49	83	74
CCOC(=O)[C@]12CCCC=C1N(Cc1ccc3c(c1)OCO3)C(=O)[C@H](CC(=O)NCCc1ccccc1OC)C2	74.5	·	·	·	·	–	75.2	–	69.4	–
COC(=O)c1cc2c(c3c4cc(OC)ccc4n(S(=O)(=O)c4ccccc4)c13)C(=O)N(C)C2	–	·	·	·	·	–	·	·	·	·
CN(C)c1ccc(C(=O)c2ccccc2C(=O)O)c(O)c1	–	–	–	–	–	–	·	·	·	·
CC(C)C[C@H]1CN=C(Nc2ccccc2)N1CCc1ccc(F)cc1	119.2	·	–	56.7	75.1	104.4	127.2	80.4	102.4	71.7
CCc1c(Cc2ccccc2)ncn1CCc1ccccc1OC	51.8	·	·	·	·	–	74.8	–	–	–
COc1ccc2[nH]c(=O)c(CN(CCc3ccccc3)Cc3nnnn3CC3CCCO3)cc2c1 (configuration not stated)	84.5	–	–	–	–	72.4	87.9	–	81.3	24.9
COc1ccc(Cc2nc3ccc(C(=O)N4CCCCC4CO)cc3o2)cc1OC (configuration not stated)	–	·	·	·	·	–	·	·	·	·
S=C(NCCc1ccccc1)N1CCn2cccc2C1c1cccnc1 (configuration not stated)	56.5	–	–	–	–	–	62.2	–	–	26.6
COc1ccc(/C(C)=N/NC(=O)c2nnn(-c3nonc3N)c2-c2cccs2)cc1	45.7	–	–	–	–	–	80.6	55.1	–	–
c1ccc(CCNC2=NCCS2)cc1	50	–	–	–	–	–	75	–	–	–
O=C(Nc1ccccc1F)c1ccc(OCc2ccccc2)cc1	·	–	–	–	–	·	·	–	·	–
CCOC(=O)c1cc(C)n(CCc2ccccc2)c1C	50.5	–	–	–	–	–	64.1	–	–	–
Cc1ccccc1OCC(=O)NNC(=S)NC(=O)c1ccco1	64.9	–	–	–	–	–	–	22.8	–	–
COc1n[nH]c(C(=O)Nc2cc(Cl)ccc2Cl)c1[N+](=O)[O-]	–	–	–	–	–	–	·	·	·	·
Cc1ccc(S(=O)(=O)N(C)c2cccc3c2S(=O)(=O)N([C@H](C)c2ccccc2)C[C@@H](COCc2ccccc2)O3)cc1	–	·	·	·	·	–	·	·	·	·
S=C(Nc1cc(Cl)cc(Cl)c1)NC1CCN(Cc2ccccc2)CC1	64	–	·	·	·	–	58	32	53	46
CC(=O)Nc1ccc2c(=O)n(-c3ccccc3)sc2c1	83.1	·	·	·	·	68.6	131.4	51.4	101.8	51.7
Cc1c(/C=N/NC(=O)c2cccnc2)c2ccccn2c1C(=O)c1ccc(F)cc1	·	–	–	–	–	·	·	·	·	·
N#C/C(=C\c1ccc(Sc2ccccc2)o1)c1nc2ccccc2[nH]1	–	–	–	–	–	–	·	·	·	·
CCN(CC)c1ncnc2c1ncn2[C@H]1CN(Cc2cccnc2)C[C@@H](CO)O1	–	·	·	·	·	–	·	·	·	·
CC1=C(NCCc2ccccc2)CCC1=O	95.4	–	–	–	–	59.7	102.8	–	87.4	–
Cc1ccc(S(=O)(=O)Nc2ccc(N(C)S(=O)(=O)c3ccc(C)cc3)cc2)cc1	51.8	–	–	–	–	–	44.5	18.6	–	–
COC(=O)C1=C(C)N(Cc2ccccc2C(F)(F)F)C(=NCc2ccccc2C(F)(F)F)NC1c1cccc(F)c1 (configuration not stated)	–	·	·	·	·	–	·	·	·	·
COc1cc(OC)nc(Nc2nc(C(N)Cc3ccc(F)cc3)cs2)n1 (configuration not stated)	56.4	·	·	·	·	–	63.3	37.7	–	34.2
Cc1cc(-c2csc(N)n2)c(C)n1CCc1ccccc1	78.5	–	–	–	–	–	102.4	–	89.0	–
